Compound activity from PubChem.
Diaphorase act: counter-screen for diaphorase-based assays: diaphorase activators and chemical reducers; hit rate 0.005% among 190,000; AID 1229; Diaphorase/resazurin coupled assay, resorufin fluorescence, 16 min; stronger effect = higher value; 1 = vehicle wells, 0 = NADH-free wells; activation factor at 20 µM;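 active = diaphorase activity raised at least twofold by the compound at 20 µM; inactive = activation factor below 2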
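test system = bacterial diaphorase enzyme (C. kluyveri) | quantity = enzyme 0.07 U/mL final | reagent = NADH substrate 0.114 mM plus resazurin dye 0.1 mM, final | incubation = 16 min enzyme reaction, ambient temperature | buffer or medium = HEPES pH 7.4 buffer with MgCl2 and Tween 20 | signal = fluorescence of resorufin, 544 nm excitation, 590 nm emission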
Fh CTSL1 inh: counter-screen for PFM18AAP inhibitors: inhibitors of F. hepatica cathepsin L1. recombinant F. hepatica cathepsin L1, Z-Leu-Arg-MCA fluorescence. inhibition, % at 5.96 µM. hit rate 0.49% among 300,000;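 active = inhibition above the mean of all tested compounds plus 3 SD, set per screening campaign, cut at about 17% in these data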;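 note: 0% = plate median of test compound wells and 100% = 1 µM Z-Phe-Ala-diazomethylketone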
HKDC1 inh: HKDC1 (human) hexokinase inhibition | Q2TB90 | recombinant HKDC1, G6PDH/diaphorase resazurin coupled fluorescence | inhibition, % at 20 µM | hit rate 0.16% among 340,000;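 active = inhibition above about 35% when tested at 20 µM, limit read from the data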;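 note: plate controls were DMSO wells with enzyme for no effect and DMSO wells lacking enzyme for full effect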
Target sequence (Q2TB90 whole entry, looked up): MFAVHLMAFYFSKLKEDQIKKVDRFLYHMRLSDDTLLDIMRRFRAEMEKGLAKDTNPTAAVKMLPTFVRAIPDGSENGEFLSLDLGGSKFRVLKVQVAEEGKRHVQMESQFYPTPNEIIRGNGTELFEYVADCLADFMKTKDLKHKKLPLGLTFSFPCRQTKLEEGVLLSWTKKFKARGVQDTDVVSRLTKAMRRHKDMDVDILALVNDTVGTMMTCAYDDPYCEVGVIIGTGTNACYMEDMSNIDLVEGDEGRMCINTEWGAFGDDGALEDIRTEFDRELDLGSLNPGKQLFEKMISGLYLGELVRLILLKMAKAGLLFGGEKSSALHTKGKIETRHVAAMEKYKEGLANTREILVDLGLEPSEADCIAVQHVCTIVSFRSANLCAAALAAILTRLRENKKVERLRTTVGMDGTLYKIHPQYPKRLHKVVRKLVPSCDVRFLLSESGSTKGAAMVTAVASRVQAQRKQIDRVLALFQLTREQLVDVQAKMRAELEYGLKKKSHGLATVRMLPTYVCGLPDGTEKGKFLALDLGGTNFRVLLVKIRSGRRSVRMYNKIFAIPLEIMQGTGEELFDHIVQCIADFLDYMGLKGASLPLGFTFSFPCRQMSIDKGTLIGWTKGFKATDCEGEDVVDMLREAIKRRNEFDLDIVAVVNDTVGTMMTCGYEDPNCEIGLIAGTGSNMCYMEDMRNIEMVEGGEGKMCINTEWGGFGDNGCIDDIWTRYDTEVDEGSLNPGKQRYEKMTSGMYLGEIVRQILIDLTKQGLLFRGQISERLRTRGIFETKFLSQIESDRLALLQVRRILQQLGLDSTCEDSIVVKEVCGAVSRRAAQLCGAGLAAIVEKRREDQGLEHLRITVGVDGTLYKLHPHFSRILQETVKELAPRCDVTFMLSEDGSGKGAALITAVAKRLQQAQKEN
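Assay system: recombinant HKDC1 hexokinase; detection: coupled resazurin fluorescence, excitation 525 nm, emission 613 nm; benchmarks: DMSO-plus-enzyme-mix negative control, buffer-substituted positive control; compound dosing: single 20 µM dose; schedule: 90 min at room temperature in dark; also added: glucose plus 1 mM ATP as hexokinase substrates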
Diaph inh CS: counter-screen for diaphorase-based assays: diaphorase inhibitors and chemical oxidizers | diaphorase resazurin-to-resorufin fluorescence, NADH, 16 min; bacterial (C. kluyveri) enzyme, not human | inhibition, % at 20 µM | hit rate 0.69% among 190,000 | AID 1217;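 active = primary screen inhibition at 20 µM above a set limit, cut at about 50% in these data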;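 note: plate controls were DMSO with full reaction for no effect and wells lacking NADH for full effect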
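System: Diaphorase enzyme from Clostridium kluyveri | Amount: Enzyme working solution with 0.14 U/mL diaphorase | Benchmarks: No-NADH positive control and DMSO neutral control | Signal: Fluorescence of resorufin formed from resazurin, Ex 544/Em 590 nm | Schedule: 16-min room-temperature incubation before reading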
ATG4B inhibitor: ATG4B (human) cysteine protease inhibition; Q9Y4P1; ATG4B cleavage of LC3-PLA2, NBD-HPC fluorescence, 1 h; inhibition, % at 8.33 µM; hit rate 0.51% among 340,000; in the data active = inhibition above about 40%
HKDC1 act conf: HKDC1 (human) activation, single-dose confirmed; inhibition, % at 20 µM; recombinant HKDC1, G6PDH/diaphorase resazurin fluorescence; stronger effect = lower value; shares compounds with HKDC1 inh; hit rate 14% among 740;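 active = inhibition at or below a set negative limit, negative inhibition meaning the enzyme was activated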
ATG4B conf: confirmation of human ATG4B inhibitors; inhibition, % at 8.33 µM; shares compounds with ATG4B inhibitor; ATG4B protease fluorescent substrate cleavage assay; hit rate 92% among 320; in the data active = inhibition above about 39%
PLA2 counter: counter-screen for ATG4B inhibitors: human phospholipase A2 | hit rate 66% among 1,600 | inhibition, % at 8.33 µM | shares compounds with ATG4B inhibitor | purified PLA2, NBD-C6-HPC fluorescence, 45 min; in the data active = inhibition above about 50%
The depositor's hits bear a star; · = no result shown. This is a sample that favours compounds with a hit; in the whole collection about 1.4% have one here.

SMILES | Diaphorase act | Fh CTSL1 inh | HKDC1 inh | Diaph inh CS | ATG4B inhibitor | HKDC1 act conf | others
Cc1ccc(C)c(N2N=C(C(=O)OCC(=O)N(C)c3ccccc3)CCC2=O)c1 | · | · | -1 | · | -3 | ·
CCOC(=O)N1C/C(=C\c2ccccc2)C(=O)/C(=C/c2ccccc2)C1 | · | · | 33 | · | 3 | 11
CCOC(=O)c1cc2c(c(-c3ccccc3)n1)[C@H](CCO)N(S(=O)(=O)C(C)(C)C)C2 | · | · | 2 | · | 5 | ·
O=C(O)/C=C/c1ccc([N+](=O)[O-])o1 | 0.9 | 3 | 17 | 10 | -8 | ·
Cc1ccc(/C=C2/Sc3ccc(C(=O)N4CCN(C)CC4)cc3NC2=O)cc1 | · | -5 | -2 | · | -7 | ·
C/C(=N\NC(=O)c1c(C)nc2ccccn12)c1ccccc1F | · | 1 | 0 | · | 6 | ·
O=C(O)c1cccc(-n2cccc2/C=C2/NC(=O)N(c3ccc(Cl)cc3)C2=O)c1 | 0.4 | · | 61* | 62* | 28 | 37
COc1ccc(C(CNC(=O)CSc2ccccc2F)N2CCOCC2)cc1 (stereo not given) | · | -7 | 1 | · | -2 | ·
COc1ccc(-n2cccc2/C=C2\C(=N)N3N=C(c4ccco4)SC3=NC2=O)cc1 | 0.3 | 1 | 35* | 74* | 40* | -9 | ATG4B conf=49*;PLA2 counter=38
NS(=O)(=O)c1ccc(N=Nc2c(=O)[nH]n3c(=O)c4c([nH]c23)CCCC4)cc1 | 0.6 | 7 | 40* | 45 | -9 | 72
COc1ccc(OC2CCN(S(=O)(=O)c3ccccc3)CC2)cc1 | · | -5 | -2 | · | -3 | ·
CCCCn1c(N)c(N(CCOC)C(=O)COC(=O)CCOc2ccccc2C)c(=O)[nH]c1=O | · | -4 | 0 | · | 7 | ·
C=CCNC(=O)c1c(CSc2ccc(F)cc2)noc1C(=O)NCCC | · | 0 | 0 | · | -9 | ·
CCn1c(=O)n(CC)c2cc(N3CCCC3)c(NC(=O)c3ccccc3OC)cc21 | · | 4 | -37 | · | -14 | -20
Cc1ccc(N=C2NC(=O)/C(=C/C=C/c3ccco3)S2)cc1 | 0.6 | 0 | 8 | 35 | 31 | ·
COc1ccc(S(=O)(=O)/N=C2\C=C(Nc3ccc(O)cc3)C(=O)c3ccccc32)cc1 | · | 92* | 42* | · | 27 | 27
Cc1c(Cl)cccc1NC(=S)NCCC(c1ccccc1)c1ccccc1 | 1.1 | 1 | 0 | -9 | 91* | · | PLA2 counter=93*
O=C1C(N2CCOCC2)=C(n2nnc3ccccc32)C(=O)c2ccccc21 | 0.7 | 81* | 43* | 25 | -5 | 55
COCCCNc1nc2ccccc2nc1NS(=O)(=O)c1cc(Cl)ccc1Cl | · | -7 | 3 | · | 1 | ·
CC(/C=C1\SC(=S)N(C(C(=O)O)C(C)C)C1=O)=C\c1ccccc1 (stereo not given) | 1.1 | -12 | 2 | -8 | 35 | ·
O=C(CN1CCSC1=O)Nc1ccc(N2CCOCC2)cc1 | · | · | -2 | · | -5 | ·
CC(=O)N(Cc1ccccc1)C(CC(=O)NCc1ccccc1)C(=O)O (stereo not given) | · | · | -4 | · | -10 | ·
CCOc1ccc2nc3cc(N=Nc4ccc(N)nc4N)ccc3c(N)c2c1 | · | · | 37* | · | 54* | -31 | PLA2 counter=69*
O=C(O)C(Cc1ccccc1)N1C(=O)/C(=C/C=C/c2ccco2)SC1=S (stereo not given) | · | · | 37* | · | 69* | -2 | PLA2 counter=59*
O=C(O)c1ccc(-c2ccc(/C=c3/sc4nc5ccccc5n4c3=O)o2)cc1Cl | · | 0 | 45* | · | 50* | -17 | ATG4B conf=82*;PLA2 counter=19
SMILES | Diaphorase act | Fh CTSL1 inh | HKDC1 inh | Diaph inh CS | ATG4B inhibitor | HKDC1 act conf | others
COc1ccc(C)cc1NC(=O)C(OC(=O)CNC(=O)c1ccc(Oc2ccccc2)cc1)c1ccccc1 (stereo not given) | 0.9 | 16 | 0 | 5 | 4 | ·
CCOC(=O)N1CCN(C(=O)Cn2nc(C)n3nc(-c4ccccc4)cc3c2=O)CC1 | · | 1 | -4 | · | 6 | ·
C=CCN(c1ccccc1)S(=O)(=O)c1cccc(C(=O)N(CC)CC(=O)Nc2c(F)cccc2F)c1 | · | -5 | 0 | · | 1 | ·
CCN(C(=O)CSc1nnc(-c2ccc3c(c2)OCO3)o1)C1CCS(=O)(=O)C1 (stereo not given) | · | · | -4 | · | 2 | ·
CCOc1ccc(NC(=O)Nc2cc(-c3ccccc3)sc2C(=O)OC)cc1 | 0.7 | -2 | -3 | 29 | 15 | ·
CC(C)(CNC(=O)c1cccc(S(=O)(=O)Nc2ccc(SC(F)F)cc2)c1)N1CCOCC1 | · | · | -1 | · | -14 | ·
CSc1nc(N)nc2c1ncn2CC(=O)N[C@H](C)c1cccc2ccccc12 | · | · | -55 | · | -11 | -74*
Cn1c2ccccc2c2ccc3c(c21)C(=O)C=CC3=O | · | · | 37* | · | -14 | 0
Cc1ccccc1OCc1nc2ccccc2c(=O)n1N | 0.8 | 0 | -9 | 17 | -5 | ·
CC(C)CC(=O)NC(=S)Nc1sc2c(c1C(N)=O)CCC2 | 0.7 | 2 | 8 | 28 | 3 | ·
O=C1NC(=S)S/C1=C\C=C\c1ccc([N+](=O)[O-])o1 | · | · | 38* | · | 10 | 19
CCOC(=O)c1sc2nc(N3CCCC3)c3c(c2c1N)CC(C)(C)OC3 | 0.8 | 3 | 2 | 15 | -9 | ·
COc1ccc(C(=O)N/N=C/c2c[nH]c3ccccc23)cc1 | · | 9 | -1 | · | -9 | ·
CCOC(=O)/C=C(\C)Sc1cc(O)c2ccccc2c1O | · | · | 57* | · | 7 | 54
COc1ccc(OC)c(-c2csc(NC(=O)c3ccccc3F)n2)c1 | · | 3 | 9 | · | 17 | ·
O=C(c1cc(-c2ccc(Cl)cc2)on1)N1CCc2ccccc2C1 | · | 1 | -7 | · | -4 | ·
Cc1ccc(OCc2nnc(SCC(=O)O)n2-c2ccccc2)cc1 | · | 6 | 0 | · | -3 | ·
O=C(O)c1cc(O)c2c(c1)[C@@H]([C@H]1c3cc(C(=O)O)cc(O)c3C(=O)c3c(O[C@@H]4O[C@H](CO)[C@@H](O)[C@H](O)[C@H]4O)cccc31)c1cccc(O[C@@H]3O[C@H](CO)[C@@H](O)[C@H](O)[C@H]3O)c1C2=O | · | · | 80* | · | 47* | 34 | PLA2 counter=-12
Cc1sc(NC(=O)COc2ccccc2)c(C#N)c1-c1ccccc1 | 0.8 | 2 | -1 | 16 | 0 | ·
O=C(O)c1ccc(S(=O)(=O)/N=C2\C=C(Nc3ccccc3F)C(=O)c3ccccc32)cc1 | · | 80* | 81* | · | 77* | 76 | PLA2 counter=75*
CC(=O)Nc1ccc(Nc2nc(-c3cc4ccccc4oc3=O)cs2)cc1 | · | · | -4 | · | -22 | ·
S=C(NCCSCc1ccc(Cl)cc1Cl)Nc1ccccc1 | 0.8 | -1 | 1 | 16 | 35 | ·
Cc1noc(C)c1S(=O)(=O)Nc1ccc(C#N)cc1 | · | -2 | -7 | · | 0 | ·
